L major viab = reduces viability of Leishmania major promastigotes; 9% of 200,000 active; resazurin fluorescence viability; inhibition, % at 10 µM; in the data active means inhibition above about 50%;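 further: promastigotes grown with compound for 44 hours at 28 °C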
PMI act = phosphomannose isomerase (human) activation; P34949; purified human PMI, coupled resazurin fluorescence, 20 min; hits give high values; 1 = vehicle control, 0 substrate-free wells; activation factor at 20 µM; 0.005% of 190,000 active;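 active means activation factor of 2 or more at 20 µM, relative to plate controls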
Target sequence (P34949 whole entry, looked up): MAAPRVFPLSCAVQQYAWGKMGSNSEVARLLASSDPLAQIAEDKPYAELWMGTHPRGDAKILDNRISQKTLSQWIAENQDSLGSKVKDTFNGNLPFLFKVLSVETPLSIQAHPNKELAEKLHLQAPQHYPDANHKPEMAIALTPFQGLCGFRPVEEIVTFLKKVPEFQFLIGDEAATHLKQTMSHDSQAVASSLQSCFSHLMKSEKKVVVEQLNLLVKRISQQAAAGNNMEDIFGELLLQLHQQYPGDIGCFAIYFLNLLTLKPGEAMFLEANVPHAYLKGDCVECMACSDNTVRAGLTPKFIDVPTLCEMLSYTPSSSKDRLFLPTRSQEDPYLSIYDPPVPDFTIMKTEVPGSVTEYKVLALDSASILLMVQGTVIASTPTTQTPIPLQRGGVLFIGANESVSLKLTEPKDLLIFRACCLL
PMI act hi M6P = activators of human phosphomannose isomerase at near-saturating mannose 6-phosphate | P34949 | coupled PMI enzyme assay, resazurin fluorescence, 20 min; hits give high values; 1 = untreated enzyme, 0 = substrate-free blank | activation factor at 20 µM | 0.34% of 190,000 active | AID 1216;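 active means activation factor of 2 or more at 20 µM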
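Technique: Diaphorase-driven resazurin-to-resorufin fluorescence, excitation 544, emission 590 nm | Assay system: Human PMI in coupled enzyme assay | Times: Enzyme reaction with compound 20 min at room temperature | Medium: HEPES-buffered pH 7.4 with magnesium and detergent | Reagent: Mannose-6-phosphate 1.0 mM (near-saturating) plus 0.22 mM NADP+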
Diaphorase act = counter-screen for diaphorase-based assays: diaphorase activators and chemical reducers; Diaphorase/resazurin coupled assay, resorufin fluorescence, 16 min; hits give high values; 1 = vehicle wells, 0 = NADH-free wells; activation factor at 20 µM; 0.005% of 190,000 active; AID 1229;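 active means diaphorase activity raised at least twofold by the compound at 20 µM; inactive means activation factor below 2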
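Assay system: bacterial diaphorase enzyme (C. kluyveri) / Input: enzyme 0.07 U/mL final / Medium: 50 mM HEPES pH 7.4 with 4.542 mM MgCl2, 0.005% Tween 20 / Doses: single compound dose of 20 µM, 1% DMSO final / Incubation: 16 min enzyme reaction, ambient temperature / Signal: fluorescence, excitation 544 nm and emission 590 nm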
WT yeast gro inh = growth inhibition of WT yeast, mitochondrial fusion screen. mitochondrial fusion phenotypic screen, WT strain. 2.1% of 190,000 active. inhibition, % at 10 µM; in the data active means inhibition above about 58%; tested in S. cerevisiae
* = called active by the depositor; . = not tested or not shown. The list is not random: actives were taken first. Their share in the collection is about 10%.

SMILES | L major viab | PMI act | PMI act hi M6P | Diaphorase act | WT yeast gro inh
COC(=O)c1ccccc1NS(=O)(=O)c1ccc(Cl)nc1 | 2 | 1.1 | 1.1 | 1 | -16
O=C(Cn1c(=O)oc2cc(S(=O)(=O)N3CCCCC3)ccc21)N1CCc2ccccc21 | 6 | 1.1 | 1.1 | 1 | -3
O=C(CN1CCN(Cc2ccccc2)CC1)Nc1cccc(S(=O)(=O)N2CCCCCC2)c1 | 79* | 1 | 1 | 0.8 | 4
COc1ccc(/C=C/C(=O)C(C(N)=O)=C2SCCS2)cc1 | 44 | 0.9 | 1 | 1 | -8
O=C(COc1ccc(Cl)cc1)N/N=C/CCc1ccccc1 | -9 | 1 | 1 | 0.9 | -7
COc1cccc(/C=N/NC(=O)c2cc3c(OC)c(OC)ccc3[nH]2)c1OC | 73* | 1 | 0.9 | 1 | -3
Cc1cccc(N2CCN(C(=O)c3ccc(NS(=O)(=O)c4c(C)noc4C)cc3)CC2)c1C | 97* | 0.8 | 0.9 | 0.7 | 16
CC(C)Cc1nc2oc3c(NCCCN4CCOCC4)ncnc3c2c2c1CCC2 | 58* | 1 | 1.1 | 0.9 | 31
CC(C)Oc1ccc(C(CC(=O)O)NC(=O)c2cccs2)cc1 (stereo not drawn) | -4 | 1.1 | 1.1 | 1 | 1
O=C(NCCc1ccccn1)C1CCN(S(=O)(=O)c2ccc3ccccc3c2)CC1 | 23 | 1.1 | 1 | 1.2 | 4
Cc1ccc(Cl)cc1Nc1nc(-c2sc(NC(=O)C(C)(C)C)nc2C)cs1 | 97* | 0.9 | 1.1 | 0.8 | 3
CSc1cccc(CN2CCN(CCC(C)C)C(CCO)C2)c1 (stereo not drawn) | 79* | 1 | 1 | 0.8 | 15
Cc1c(NC(=O)C(C)N2C(=O)C3CCCCC3C2=O)c(=O)n(-c2ccccc2)n1C (stereo not drawn) | -10 | 1 | 1 | 0.9 | -10
Cc1cc(Cl)c2ccccc2n1 | -5 | 1.1 | 1 | 0.9 | -24
COc1ccc(Cl)cc1C(=O)N(Cc1nc(-c2cccc(C)c2)no1)C(C)C | 85* | 0.9 | 0.9 | 0.7 | 45
COc1cc(-c2nc(-c3ccccc3)c(-c3cc([N+](=O)[O-])ccc3C)[nH]2)cc(OC)c1OC | 100* | 0.9 | 0.9 | 0.6 | 15
CC(C)(C)c1nnc2cccc(Cl)n12 | -2 | 1 | 0.9 | 1 | -3
O=C(NC(CO)Cc1ccc([N+](=O)[O-])cc1)C(Cl)Cl (stereo not drawn) | 63* | 0.9 | 0.9 | 0.9 | 7
CC(Oc1ccccc1)C(=O)NC1CCN(Cc2ccccc2)CC1 (stereo not drawn) | 91* | 1 | 1 | 0.9 | -4
CC(=O)c1ccc(OCC(O)CN2CCCC(C)C2)cc1 (stereo not drawn) | 43 | 1 | 1.1 | 0.9 | 12
COc1ccc(CC(=O)O/N=C(\N)Cc2ccc(OC)cc2)cc1 | -5 | 0.9 | 0.9 | 0.8 | -18
O=C1c2ccccc2C(=O)c2c1cccc2N1CCOCC1 | -3 | 0.9 | 0.8 | 0.9 | 9
Cc1ccc(OCC(=O)NNC(=O)c2cccnc2)cc1C | -7 | 1 | 0.9 | 0.9 | -9
CC1=[N+](C)c2c(ccc3cccnc23)C1(C)C | 98* | 0.7 | 0.6 | 0.3 | 82*
COc1cccc(/C=N\NC(=O)C2C(=O)NCC2c2ccccc2)c1O (stereo not drawn) | 96* | 1.1 | 1.2 | 0.9 | 3
SMILES | L major viab | PMI act | PMI act hi M6P | Diaphorase act | WT yeast gro inh
CC1=NN(c2cccc(C(=O)O)c2)C(=O)/C1=C\C=C/c1ccccc1 | 100* | 1.1 | 1.1 | 0.8 | 9
Nc1ccc(C(=O)N/N=C\c2cc(N=Nc3cccc4ccccc34)ccc2O)cc1 | 99* | 1.1 | 0.9 | 1 | 25
CCO/N=C(\C)c1c(O)c2ccccc2n(C)c1=O | -4 | 1.1 | 1 | 1 | -2
COCCNC(=S)N(CCc1c(C)[nH]c2ccc(F)cc12)Cc1cccs1 | 42 | 1 | 0.9 | 0.9 | 34
O=C(OCC(=O)N1CCc2ccccc21)c1nc(Cl)ccc1Cl | 2 | 1 | 1 | 1 | 7
O=C(CSCC(=O)NCc1ccco1)NCc1ccco1 | -10 | 1 | 1 | 1 | -16
CSc1cccc(NC(=S)N(Cc2ccc(C)cc2)Cc2ccccn2)c1 | 97* | 0.9 | 0.9 | 0.9 | 29

Assay outcomes deposited in PubChem BioAssay by several laboratories.
